In ChEMBL document CHEMBL2046315, “Design, synthesis and structure-activity relationships of 5-alkylaminolquinolines as a novel series of CRF1 receptor antagonists” (Bioorg Med Chem Lett, 2012) one finds IC50 data, which are given here for 21 compounds.

The target in experiment [1] is T1, Corticotropin-releasing factor receptor 1 (Homo sapiens, UniProt P34998).
T1 sequence (P34998 whole entry): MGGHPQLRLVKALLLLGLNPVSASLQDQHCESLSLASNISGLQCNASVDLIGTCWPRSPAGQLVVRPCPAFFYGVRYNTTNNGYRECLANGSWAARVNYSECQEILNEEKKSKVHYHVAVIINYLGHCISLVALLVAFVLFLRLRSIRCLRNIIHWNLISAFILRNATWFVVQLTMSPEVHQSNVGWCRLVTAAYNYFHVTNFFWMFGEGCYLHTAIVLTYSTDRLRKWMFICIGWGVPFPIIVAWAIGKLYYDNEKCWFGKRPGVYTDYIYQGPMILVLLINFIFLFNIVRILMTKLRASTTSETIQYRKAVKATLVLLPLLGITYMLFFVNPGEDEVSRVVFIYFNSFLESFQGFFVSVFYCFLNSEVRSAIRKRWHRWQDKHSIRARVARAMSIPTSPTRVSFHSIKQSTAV
Kind of experiment: Displacement of [125I]-CRF from human CRF1 receptor expressed in HEK293 cells after 2 hrs by scintillation proximity assay. The format is cell-based. In short, it runs like this:
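Membranes (5 µg/well) with WGA-coated SPA beads and 0.1 nM [125I]-human/rat CRF. Assay buffer is phosphate-buffered saline with 10 mM MgCl2, 2 mM EGTA, 1.5% BSA and protease inhibitors, pH 7.0. Nonspecific binding defined with 0.4 µM sauvagine. Incubated over 2 h at room temperature and counted after centrifugation. Specific binding expressed as % of total; IC50 from concentration-response curve.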
(In general: In a radioligand displacement assay an active substance lowers the binding of a labelled ligand.)

In experiment [2] the target is T1, Corticotropin-releasing factor receptor 1. Kind of experiment: Antagonist activity at human CRF1 receptor expressed in HEK293 cells assessed as inhibition of CRF-stimulated intracellular cAMP accumulation preincubated for 30 mins measured after 30 mins by enzyme immunoassay. It is filed as functional, cell-based. The method in brief: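 Cells seeded at 5 × 10^4/well in DMEM with 0.1% FBS and 1 mM IBMX, pre-incubated 30 min, then test compound added for 30 min at 37 °C. Stimulation with 1 nM human/rat CRF for 30 min at 37 °C, followed by cell lysis. cAMP measured by EIA, basal (no CRF) subtracted, expressed as % of total production. IC50 from concentration-response curve.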
In general terms: cAMP levels reflect the balance of adenylyl cyclase and phosphodiesterase activity.

As usually defined, the IC50 is the concentration needed to halve the response being measured. In turn, `CCN(c1cccc2nc(Oc3c(OC)cc(COC)cc3OC)c(C)cc12)C1CCOCC1` registered an IC50 in experiment [1] of 323 nM.

In experiment [1], `COCc1cc(OC)c(Oc2nc3cccc(N(CC4CCOCC4)CC4CC4)c3cc2C)c(OC)c1` returned an IC50 of 762 nM.

In experiment [1], `CCCN(CCC)c1cccc2nc(Nc3c(OC)cc(OC)cc3OC)c(C)cc12` gave an IC50 greater than 1000 nM.

Turning to `Cc1cc(C)c(Nc2nc3cccc(N(CC4CC4)C4CCOCC4)c3cc2C)c(C)c1`, the concentration for half-maximal inhibition (IC50) in experiment [2] was 255 nM; in experiment [1], 90 nM.

Turning to `CCCN(CCC)c1cccc2nc(Oc3c(C)cc(C)cc3C)c(C)cc12`, in experiment [1], the half-maximal inhibitory concentration (IC50) worked out at 79 nM.

Consider `CCC(CC)Nc1cccc2nc(Oc3c(OC)cc(COC)cc3OC)c(C)cc12`, for which the half-inhibitory concentration (IC50) in experiment [1] is greater than 1000 nM.

Consider `CCCN(CCC)c1cccc2nc(Nc3c(C)cc(C)cc3C)c(=O)[nH]c12`, for which the IC50 came to 469 nM in experiment [2] and 100 nM in experiment [1].

Regarding `CCCN(CCC)c1cccc2nc(N(C)c3c(C)cc(C)cc3C)c(=O)n(C)c12`, in experiment [1], the IC50 is greater than 1000 nM.

For the compound `CCN(CC)c1cccc2nc(Oc3c(OC)cc(COC)cc3OC)c(C)cc12`, the concentration for half-maximal inhibition (IC50) was found to be 167 nM in experiment [2] and 70 nM in experiment [1].

In experiment [1], `COCc1cc(OC)c(Oc2nc3cccc(NC4CCCCC4)c3cc2C)c(OC)c1` showed an IC50 greater than 1000 nM.

In experiment [1], `CCN(Cc1ccncc1)c1cccc2nc(Oc3c(OC)cc(COC)cc3OC)c(C)cc12` registered an IC50 greater than 1000 nM.

Regarding `Cc1cc(C)c(Nc2nc3cccc(N(CC4CC4)CC4CC4)c3cc2C)c(C)c1`, the IC50 in experiment [1] came to 75 nM.

Regarding `CCCN(CCC)c1cccc2nc(Nc3c(C)cc(C)cc3C)c(=O)n(C)c12`, the IC50 in experiment [1] was determined as 672 nM.

In turn, `COCc1cc(OC)c(Oc2nc3cccc(N(CC4CC4)C4CCOCC4)c3cc2C)c(OC)c1` returned an IC50 in experiment [1] of 157 nM.

`CCN(CC1CCOCC1)c1cccc2nc(Oc3c(OC)cc(COC)cc3OC)c(C)cc12` registered an IC50 in experiment [1] of 646 nM.

As for `CCCN(CCC)c1cccc2nc(Oc3c(OC)cc(COC)cc3OC)c(C)cc12`, the IC50 was 163 nM in experiment [2] and 138 nM in experiment [1].

`Cc1cc(C)c(Nc2nc3cccc(N(CC4CCOCC4)CC4CC4)c3cc2C)c(C)c1` returned an IC50 in experiment [1] of 742 nM.

In experiment [1], `CCCN(CCC)c1cccc2nc(Nc3c(OC)cc(COC)cc3OC)c(C)cc12` registered a concentration for half-maximal inhibition (IC50) of 472 nM.

In the case of `CCCN(CCC)c1cccc2nc(Nc3c(C)cc(C)cc3C)c(C)nc12`, the half-inhibitory concentration (IC50) is 563 nM in experiment [2] and 155 nM in experiment [1].

`CCCC(CCC)Nc1cccc2nc(Nc3c(C)cc(C)cc3C)c(C)nc12` came in with an IC50 in experiment [1] of 197 nM.

In the case of `CCCN(CCC)c1cccc2nc(Nc3c(C)cc(C)cc3C)c(C)cc12`, the half-maximal inhibitory concentration (IC50) in experiment [2] amounted to 372 nM; in experiment [1], 88 nM.
